How the values were obtained:
[1] = target: Protein arginine N-methyltransferase 7 (Homo sapiens) (UniProt Q9NVM4); experiment: Inhibition of N-terminal His-tagged full-length recombinant human PRMT7 (2 to 692 residues) expressed in baculovirus expression system at 1 uM using 3H-SAM as a substrate relative to control
Outline: (§1)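 Contracted 3H-SAM methyl-transfer scintillation proximity assay against a panel of methyltransferases; compound tested at 1 μM in duplicate; inhibition expressed as percent of control enzyme activity.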

[2] = target: Histone-lysine N-methyltransferase SETD1B (Homo sapiens) (UniProt Q9UPS6); experiment: Inhibition of N-terminal GST-tagged SET1B (1629 to 1923 residues) (unknown origin) expressed in Escherichia coli at 1 uM using 3H-SAM as a substrate relative to control; outline: as §1
Sequence of Histone-lysine N-methyltransferase SETD1B (Homo sapiens) (Q9UPS6 whole entry, the tested form may be a part): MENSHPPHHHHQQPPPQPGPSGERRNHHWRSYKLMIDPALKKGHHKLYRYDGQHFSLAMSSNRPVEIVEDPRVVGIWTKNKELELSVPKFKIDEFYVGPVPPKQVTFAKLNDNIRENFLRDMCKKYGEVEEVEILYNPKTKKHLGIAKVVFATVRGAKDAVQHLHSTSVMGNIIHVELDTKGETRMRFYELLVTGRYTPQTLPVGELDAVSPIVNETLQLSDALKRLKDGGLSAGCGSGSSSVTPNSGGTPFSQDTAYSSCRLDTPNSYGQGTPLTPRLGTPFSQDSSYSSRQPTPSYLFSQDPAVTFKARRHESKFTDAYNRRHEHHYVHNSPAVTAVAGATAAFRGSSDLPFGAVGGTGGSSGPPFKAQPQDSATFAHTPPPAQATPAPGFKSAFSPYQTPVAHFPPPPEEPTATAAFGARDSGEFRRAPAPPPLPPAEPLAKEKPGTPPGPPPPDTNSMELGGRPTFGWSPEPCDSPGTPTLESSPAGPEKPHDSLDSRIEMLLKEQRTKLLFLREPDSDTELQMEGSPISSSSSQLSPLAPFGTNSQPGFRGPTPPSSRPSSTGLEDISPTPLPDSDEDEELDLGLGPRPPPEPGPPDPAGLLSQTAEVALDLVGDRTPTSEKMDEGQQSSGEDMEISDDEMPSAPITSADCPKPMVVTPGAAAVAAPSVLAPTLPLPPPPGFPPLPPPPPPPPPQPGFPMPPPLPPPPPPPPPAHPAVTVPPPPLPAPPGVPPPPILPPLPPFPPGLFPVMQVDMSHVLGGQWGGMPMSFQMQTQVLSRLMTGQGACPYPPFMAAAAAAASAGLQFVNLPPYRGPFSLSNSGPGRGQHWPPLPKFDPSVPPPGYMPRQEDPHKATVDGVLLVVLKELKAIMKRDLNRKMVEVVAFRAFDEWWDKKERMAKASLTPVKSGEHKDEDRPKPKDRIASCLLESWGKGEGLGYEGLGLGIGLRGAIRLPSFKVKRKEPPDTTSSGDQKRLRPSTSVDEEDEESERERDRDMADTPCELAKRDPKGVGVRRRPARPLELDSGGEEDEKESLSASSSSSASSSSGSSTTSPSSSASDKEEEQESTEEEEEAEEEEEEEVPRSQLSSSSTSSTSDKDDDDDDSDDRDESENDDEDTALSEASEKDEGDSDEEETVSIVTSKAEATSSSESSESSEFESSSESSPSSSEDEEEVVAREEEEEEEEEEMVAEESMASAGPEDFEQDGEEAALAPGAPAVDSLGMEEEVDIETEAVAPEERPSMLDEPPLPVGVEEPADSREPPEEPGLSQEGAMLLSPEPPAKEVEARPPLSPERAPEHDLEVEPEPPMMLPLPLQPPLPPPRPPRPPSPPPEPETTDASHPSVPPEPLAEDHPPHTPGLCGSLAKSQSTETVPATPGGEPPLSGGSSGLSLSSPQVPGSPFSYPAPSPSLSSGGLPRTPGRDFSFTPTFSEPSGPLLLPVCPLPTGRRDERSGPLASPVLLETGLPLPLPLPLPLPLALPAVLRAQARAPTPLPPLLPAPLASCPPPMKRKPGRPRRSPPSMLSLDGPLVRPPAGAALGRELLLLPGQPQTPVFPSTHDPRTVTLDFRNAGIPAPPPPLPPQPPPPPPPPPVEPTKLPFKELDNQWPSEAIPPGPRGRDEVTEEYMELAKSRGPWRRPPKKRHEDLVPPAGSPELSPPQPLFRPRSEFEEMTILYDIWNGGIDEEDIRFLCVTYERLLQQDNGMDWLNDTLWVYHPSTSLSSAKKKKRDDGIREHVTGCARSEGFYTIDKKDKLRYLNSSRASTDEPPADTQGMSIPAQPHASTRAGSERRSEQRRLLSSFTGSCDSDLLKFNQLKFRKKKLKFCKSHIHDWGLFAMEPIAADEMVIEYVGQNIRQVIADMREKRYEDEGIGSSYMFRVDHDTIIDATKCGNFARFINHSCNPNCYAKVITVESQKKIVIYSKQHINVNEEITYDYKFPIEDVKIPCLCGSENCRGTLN

[3] = tested on: MDA-MB-231; experiment: Down regulation of H3K9 dimethylation in human MDA-MB-231 cells at 0.2 to 5 uM by Western blot analysis; type: functional, cell-based; details: dose 0.2-5 µM, time lower […], time upper 72.0 hrs, TDE = time-dependent effect
[4] = target: Histone-lysine N-methyltransferase SETD7 (Homo sapiens) (UniProt Q8WTS6); experiment: Inhibition of N-terminal and GST-tagged C-terminal His-tagged SET7/9 (2 to 366 residues) (unknown origin) expressed in Escherichia coli at 1 uM using 3H-SAM as a substrate relative to control; outline: as §1
Sequence of Histone-lysine N-methyltransferase SETD7 (Homo sapiens) (Q8WTS6 whole entry, the tested form may be a part): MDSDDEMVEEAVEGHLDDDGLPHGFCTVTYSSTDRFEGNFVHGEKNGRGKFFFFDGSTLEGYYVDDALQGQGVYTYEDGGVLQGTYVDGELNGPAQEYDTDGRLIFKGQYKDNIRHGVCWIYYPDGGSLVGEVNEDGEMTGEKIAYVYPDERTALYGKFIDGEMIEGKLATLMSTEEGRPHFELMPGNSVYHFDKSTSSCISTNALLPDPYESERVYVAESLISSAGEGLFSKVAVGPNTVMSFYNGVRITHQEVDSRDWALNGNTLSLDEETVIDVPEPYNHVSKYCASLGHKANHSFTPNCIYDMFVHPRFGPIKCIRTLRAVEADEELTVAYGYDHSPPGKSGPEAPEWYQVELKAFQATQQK

[5] = tested on: MDA-MB-231; experiment: Down regulation of H3K9 dimethylation in human MDA-MB-231 cells after 24 to 72 hrs by Western blot analysis; type: functional, cell-based; details: dose 0.2-5 µM, time lower […], time upper 72.0 hrs, DDE = dose-dependent effect
[6] = target: Histone-lysine N-methyltransferase, H3 lysine-79 specific (Homo sapiens) (UniProt Q8TEK3); experiment: Inhibition of N-terminal GST-tagged human DOT1L (1 to 416 residues) expressed in Escherichia coli at 1 uM using 3H-SAM as a substrate relative to control; outline: as §1
[7] = target: T1, Histone-lysine N-methyltransferase EHMT2 (Homo sapiens) (UniProt Q96KQ7); experiment: Inhibition of human G9a (913 to 1193 residues) using H3 peptide as substrate in presence of SAM cofactor by scintillation counting method; details: time 5-45 min, TDE = time-dependent effect
T1 sequence (whole entry): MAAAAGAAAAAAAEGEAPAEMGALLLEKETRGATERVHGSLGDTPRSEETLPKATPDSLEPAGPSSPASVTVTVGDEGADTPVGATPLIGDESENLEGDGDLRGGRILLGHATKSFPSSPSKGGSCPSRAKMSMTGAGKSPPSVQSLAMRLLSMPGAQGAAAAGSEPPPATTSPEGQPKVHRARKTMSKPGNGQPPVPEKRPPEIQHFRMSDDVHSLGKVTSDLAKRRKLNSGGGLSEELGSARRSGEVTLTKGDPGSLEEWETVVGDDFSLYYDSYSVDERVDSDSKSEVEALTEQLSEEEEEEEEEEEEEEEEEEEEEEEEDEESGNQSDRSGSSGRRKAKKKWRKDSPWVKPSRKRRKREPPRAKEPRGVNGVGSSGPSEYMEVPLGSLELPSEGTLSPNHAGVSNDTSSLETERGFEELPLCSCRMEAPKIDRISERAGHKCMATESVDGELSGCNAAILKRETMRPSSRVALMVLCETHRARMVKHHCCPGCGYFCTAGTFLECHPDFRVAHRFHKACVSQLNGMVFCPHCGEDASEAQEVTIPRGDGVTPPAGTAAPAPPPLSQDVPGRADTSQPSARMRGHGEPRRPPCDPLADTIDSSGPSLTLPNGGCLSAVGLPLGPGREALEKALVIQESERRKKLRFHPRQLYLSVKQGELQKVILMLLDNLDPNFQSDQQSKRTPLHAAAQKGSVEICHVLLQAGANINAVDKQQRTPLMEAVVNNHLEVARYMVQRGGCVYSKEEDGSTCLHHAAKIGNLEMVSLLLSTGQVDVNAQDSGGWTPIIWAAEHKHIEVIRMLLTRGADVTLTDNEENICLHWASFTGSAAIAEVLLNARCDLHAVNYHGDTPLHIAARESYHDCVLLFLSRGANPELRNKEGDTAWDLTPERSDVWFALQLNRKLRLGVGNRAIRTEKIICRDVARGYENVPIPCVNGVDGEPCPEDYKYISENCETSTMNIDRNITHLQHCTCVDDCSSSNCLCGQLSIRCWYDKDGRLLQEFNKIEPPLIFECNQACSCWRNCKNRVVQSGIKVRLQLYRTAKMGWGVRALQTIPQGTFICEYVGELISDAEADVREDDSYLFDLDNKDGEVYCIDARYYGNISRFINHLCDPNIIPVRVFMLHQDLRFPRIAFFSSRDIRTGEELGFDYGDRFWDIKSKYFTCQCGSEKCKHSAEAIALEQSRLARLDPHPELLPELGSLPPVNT
Outline: (§2)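 Contracted scintillation proximity assay following 3H-methyl transfer from SAM (1 μM) to H3 peptide (0.05 μM) by G9a or GLP (5 nM each), with preincubation times of 5, 15 or 45 min; four replicates.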

[8] = target: Histone-arginine methyltransferase CARM1 (Homo sapiens) (UniProt Q86X55); experiment: Inhibition of N-terminal GST-tagged PRMT4 (2 to 608 residues)(unknown origin) expressed in Escherichia coli at 1 uM using 3H-SAM as a substrate relative to control; outline: as §1
Sequence of Histone-arginine methyltransferase CARM1 (Homo sapiens) (Q86X55 whole entry, the tested form may be a part): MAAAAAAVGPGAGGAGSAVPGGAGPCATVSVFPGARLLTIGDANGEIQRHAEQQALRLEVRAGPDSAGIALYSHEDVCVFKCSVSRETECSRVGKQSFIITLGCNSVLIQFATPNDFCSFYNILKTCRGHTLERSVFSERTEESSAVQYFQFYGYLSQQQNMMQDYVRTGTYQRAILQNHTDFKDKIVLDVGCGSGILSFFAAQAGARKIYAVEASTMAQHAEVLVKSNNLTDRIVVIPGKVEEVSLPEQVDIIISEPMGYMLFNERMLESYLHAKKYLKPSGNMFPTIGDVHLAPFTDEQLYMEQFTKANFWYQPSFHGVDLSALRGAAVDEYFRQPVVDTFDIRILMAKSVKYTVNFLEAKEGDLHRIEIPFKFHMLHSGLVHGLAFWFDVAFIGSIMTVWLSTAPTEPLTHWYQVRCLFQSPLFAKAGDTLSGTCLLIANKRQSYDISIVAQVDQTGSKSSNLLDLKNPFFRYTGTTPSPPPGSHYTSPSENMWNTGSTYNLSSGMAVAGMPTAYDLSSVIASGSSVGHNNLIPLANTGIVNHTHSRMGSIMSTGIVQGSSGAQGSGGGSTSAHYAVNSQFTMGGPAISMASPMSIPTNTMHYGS

[9] = target: Histone-lysine N-methyltransferase EHMT1 (Homo sapiens) (UniProt Q9H9B1); experiment: Inhibition of human GLP (982 to 1266 residues) using H3 peptide as substrate in presence of SAM cofactor by scintillation counting method; details: time 5-45 min, TDE = time-dependent effect; outline: as §2
[10] = target: Histone-lysine N-methyltransferase NSD3 (Homo sapiens) (UniProt Q9BZ95); experiment: Inhibition of N-terminal GST tagged NSD3 (1021 to 1322 residues) (unknown origin) expressed in Escherichia coli at 1 uM using 3H-SAM as a substrate relative to control; outline: as §1
Sequence of Histone-lysine N-methyltransferase NSD3 (Homo sapiens) (Q9BZ95 whole entry, the tested form may be a part): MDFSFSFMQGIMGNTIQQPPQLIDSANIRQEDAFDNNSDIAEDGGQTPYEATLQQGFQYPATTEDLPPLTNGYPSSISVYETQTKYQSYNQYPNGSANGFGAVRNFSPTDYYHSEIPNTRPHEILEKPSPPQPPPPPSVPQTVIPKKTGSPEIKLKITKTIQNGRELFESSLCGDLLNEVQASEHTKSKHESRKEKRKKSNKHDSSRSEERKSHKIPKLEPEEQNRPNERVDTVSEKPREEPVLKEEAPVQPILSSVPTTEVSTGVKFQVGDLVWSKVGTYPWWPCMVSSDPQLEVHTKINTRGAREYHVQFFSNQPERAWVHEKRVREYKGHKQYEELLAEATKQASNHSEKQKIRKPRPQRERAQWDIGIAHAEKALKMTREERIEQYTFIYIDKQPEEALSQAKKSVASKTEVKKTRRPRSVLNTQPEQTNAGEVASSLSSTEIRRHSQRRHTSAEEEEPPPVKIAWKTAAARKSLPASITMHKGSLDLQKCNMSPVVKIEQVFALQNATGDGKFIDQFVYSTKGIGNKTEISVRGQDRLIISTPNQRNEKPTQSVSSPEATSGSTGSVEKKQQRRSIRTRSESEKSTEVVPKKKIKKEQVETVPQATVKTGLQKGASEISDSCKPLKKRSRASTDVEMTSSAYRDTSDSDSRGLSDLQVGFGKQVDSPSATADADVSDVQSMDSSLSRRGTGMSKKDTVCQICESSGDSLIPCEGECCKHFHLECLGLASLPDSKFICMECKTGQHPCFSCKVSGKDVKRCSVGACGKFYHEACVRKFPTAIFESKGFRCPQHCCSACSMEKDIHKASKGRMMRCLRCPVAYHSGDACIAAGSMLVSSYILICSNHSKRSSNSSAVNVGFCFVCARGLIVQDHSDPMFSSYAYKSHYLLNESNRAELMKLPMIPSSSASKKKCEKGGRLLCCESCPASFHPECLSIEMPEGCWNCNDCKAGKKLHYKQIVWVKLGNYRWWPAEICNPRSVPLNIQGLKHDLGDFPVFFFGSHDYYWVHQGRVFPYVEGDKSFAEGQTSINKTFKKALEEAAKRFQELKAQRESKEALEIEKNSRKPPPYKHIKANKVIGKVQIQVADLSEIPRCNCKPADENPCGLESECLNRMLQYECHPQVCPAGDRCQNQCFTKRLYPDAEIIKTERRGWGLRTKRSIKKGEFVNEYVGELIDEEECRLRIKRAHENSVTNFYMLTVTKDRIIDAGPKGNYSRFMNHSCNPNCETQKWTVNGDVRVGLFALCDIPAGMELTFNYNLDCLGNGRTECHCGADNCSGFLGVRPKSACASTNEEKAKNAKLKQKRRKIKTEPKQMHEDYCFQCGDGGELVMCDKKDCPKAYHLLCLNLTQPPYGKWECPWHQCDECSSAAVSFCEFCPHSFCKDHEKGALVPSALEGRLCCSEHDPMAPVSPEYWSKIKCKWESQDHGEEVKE

Sequence of Protein arginine N-methyltransferase 7 (Homo sapiens) (Q9NVM4 whole entry, the tested form may be a part): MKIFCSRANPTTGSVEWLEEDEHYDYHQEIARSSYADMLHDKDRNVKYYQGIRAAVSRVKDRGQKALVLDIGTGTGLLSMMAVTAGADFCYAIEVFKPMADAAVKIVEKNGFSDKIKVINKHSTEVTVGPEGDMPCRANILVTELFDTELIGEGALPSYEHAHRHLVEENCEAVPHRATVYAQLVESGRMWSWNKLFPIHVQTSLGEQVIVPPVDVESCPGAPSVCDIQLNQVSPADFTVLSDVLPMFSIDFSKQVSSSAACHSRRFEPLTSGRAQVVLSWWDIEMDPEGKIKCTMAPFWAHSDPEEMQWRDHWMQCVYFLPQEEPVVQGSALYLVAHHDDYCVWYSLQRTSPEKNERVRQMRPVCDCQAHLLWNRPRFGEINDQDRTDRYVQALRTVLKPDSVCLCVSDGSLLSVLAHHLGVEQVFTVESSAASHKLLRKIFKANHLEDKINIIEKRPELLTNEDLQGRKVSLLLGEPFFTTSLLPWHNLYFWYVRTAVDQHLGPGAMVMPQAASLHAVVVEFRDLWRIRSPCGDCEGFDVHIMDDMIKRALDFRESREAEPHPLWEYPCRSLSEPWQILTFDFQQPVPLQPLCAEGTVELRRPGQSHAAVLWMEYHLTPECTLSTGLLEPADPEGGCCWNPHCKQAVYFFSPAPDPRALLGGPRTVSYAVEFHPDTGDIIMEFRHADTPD

SMILES: C=CC(=O)Nc1cc(NC2CCN(C(C)C)CC2)c2cc(OC)c(OCCCN3CCCC3)cc2n1
- inhibition [1]: < 50%
- inhibition [2]: < 50%
- Activity [3]: Tde
- inhibition [4]: < 50%
- Activity [5]: Dde
- inhibition [6]: < 50%
- inhibition [7]: Tde
- inhibition [8]: < 50%
- inhibition [9]: Tde
- inhibition [10]: < 50%
